In ChEMBL document CHEMBL1275496, “In vivo pharmacodynamic target investigation for micafungin against Candida albicans and C. glabrata in a neutropenic murine candidiasis model” (Antimicrob Agents Chemother, 2008):
≈ marks a conversion by molar mass, not a printed value. *1 amine or outer side, *2 acyl side, *3 side chain or, on linkers, in order; H or OH if unused. Where a SMILES comes first, the peptide text is derived from it. Bridges are numbered along the chain shown (N, C = ends). [ ]: non-standard residue; d: D form. The star is where a group is joined. hTyr(3S-OH,4S-OH,3'-OSO3H) = N[C@H](C(=O)O)[C@H](O)[C@@H](O)c1ccc(O)c(OS(=O)(=O)O)c1; Orn(4R-OH,5R-OH) = O=C([C@H](C[C@@H](O)[C@@H](O)N[*:3])N[*:1])[*:2]; Pro(3S-OH,4S-Me) = C[C@H]1CN[C@H](C(=O)O)[C@H]1O; X1 = CCCCCOc1ccc(-c2cc(-c3ccc(C(=O)*)cc3)no2)cc1; Gln(3R-OH) = NC(=O)C[C@@H](O)[C@H](N)C(=O)O; Hyp = O=C(O)[C@@H]1C[C@@H](O)CN1

What was measured:
[1] = Ratio of AUC in ICR/Swiss neutropenic mouse at static dose of 9.25 mg/kg, ip after 24 hrs to MIC for Candida glabrata isolate 37661; assay type: functional; settings: route intraperitoneal
[2] = Ratio of AUC in ICR/Swiss neutropenic mouse at 1-Log kill dose of 1.69 mg/kg, ip after 24 hrs to MIC for Candida glabrata isolate 32930; assay type: functional; settings: route intraperitoneal
[3] = Ratio of AUC in ICR/Swiss neutropenic mouse at 1-Log kill dose of 4.26 mg/kg, ip after 24 hrs to MIC for Candida glabrata isolate 34341; assay type: functional; settings: route intraperitoneal
[4] = test system: Candida albicans; experiment: Antifungal activity against Candida albicans isolate 580 by CLSI method; assay type: functional
In short: (§1)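 Broth microdilution MIC per CLSI M27-A2. Two endpoints were read against the drug-free control well: partial inhibition (M1, CLSI recommended) and complete inhibition (M2). Tests were run in duplicate on four separate occasions, and the value is the mean.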

[5] = Ratio of fAUC in ICR/Swiss neutropenic mouse at static dose of 0.41 mg/kg, ip after 24 hrs to MIC for Candida glabrata isolate 33609; assay type: functional; settings: route intraperitoneal
[6] = test system: Nakaseomyces glabratus; experiment: Antifungal activity against Candida glabrata isolate 33616 by CLSI method; assay type: functional
In short: (§2)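 Broth microdilution per CLSI M27-A2. The MIC was read at partial inhibition (M1) and at complete inhibition (M2) against the drug-free control. Done in duplicate on four separate occasions and reported as the mean.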

[7] = test system: Nakaseomyces glabratus; experiment: Antifungal activity against Candida glabrata isolate 37661 by CLSI method; assay type: functional; in short: as §2
[8] = Ratio of fAUC in ICR/Swiss neutropenic mouse at static dose of 9.25 mg/kg, ip after 24 hrs to MIC for Candida glabrata isolate 37661; assay type: functional; settings: route intraperitoneal
[9] = test system: Nakaseomyces glabratus; experiment: Fungistatic activity against Candida glabrata isolate 32930 infected in ICR/Swiss neutropenic mouse after 24 hrs; assay type: functional
In short: (§3)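 Neutropenic female ICR/Swiss mice received cyclophosphamide sc at 150 mg/kg on day −4, 100 mg/kg on day −1 and 100 mg/kg on day +2. Mice were infected iv via the tail vein, and ip micafungin in 0.15 M NaCl started 2 h later. Six dose levels from 0.078 to 80 mg/kg/24 h were given q24h for 4 days, 3 mice per dose. Kidney CFU were counted at 96 h. The static dose was derived from a sigmoid Emax (Hill) fit.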

[10] = Ratio of AUC in ICR/Swiss neutropenic mouse at 1-Log kill dose of 5.46 mg/kg, ip after 24 hrs to MIC for Candida glabrata isolate 5592; assay type: functional; settings: route intraperitoneal
[11] = Ratio of fAUC in ICR/Swiss neutropenic mouse at 1-Log kill dose of 4.26 mg/kg, ip after 24 hrs to MIC for Candida glabrata isolate 34341; assay type: functional; settings: route intraperitoneal
[12] = species: Homo sapiens; experiment: fAUC in healthy human at 100 mg/day; assay type: ADME, organism-based; settings: in vivo
[13] = Ratio of AUC in ICR/Swiss neutropenic mouse at static dose of 1.98 mg/kg, ip after 24 hrs to MIC for Candida albicans isolate 580; assay type: functional; settings: route intraperitoneal
[14] = Ratio of AUC in ICR/Swiss neutropenic mouse at static dose of 2.53 mg/kg, ip after 24 hrs to MIC for Candida albicans isolate 98-17; assay type: functional; settings: route intraperitoneal
[15] = test system: Candida albicans; experiment: Fungistatic activity against Candida albicans isolate 580 infected in ICR/Swiss neutropenic mouse after 24 hrs; assay type: functional; in short: as §3
[16] = test system: Nakaseomyces glabratus; experiment: Antifungal activity against Candida glabrata isolate 5376 infected in ICR/Swiss neutropenic mouse assessed as dose required for 1-log kill after 24 hrs; assay type: functional
In short: (§4)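 Neutropenic mice (cyclophosphamide sc 150 mg/kg day −4, 100 mg/kg day −1 and +2) infected iv by tail vein 2 h before therapy. Micafungin given ip every 24 h for 4 days at six fourfold-spaced dose levels, 0.078–80 mg/kg/24 h, 3 mice per group. Kidney CFU read at 96 h. Hill-model fit; dose giving 1 log10 below start-of-therapy burden.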

[17] = Ratio of fAUC in ICR/Swiss neutropenic mouse at static dose of 3.88 mg/kg, ip after 24 hrs to MIC for Candida glabrata isolate 33616; assay type: functional; settings: route intraperitoneal
[18] = test system: Nakaseomyces glabratus; experiment: Antifungal activity against Candida glabrata isolate 32930 infected in ICR/Swiss neutropenic mouse assessed as dose required for 1-log kill after 24 hrs; assay type: functional; in short: as §4
[19] = test system: Candida albicans; experiment: Fungistatic activity against Candida albicans isolate 98-210 infected in ICR/Swiss neutropenic mouse after 24 hrs; assay type: functional; in short: as §3
[20] = Ratio of AUC in ICR/Swiss neutropenic mouse at 1-Log kill dose of 2.36 mg/kg, ip after 24 hrs to MIC for Candida albicans isolate 580; assay type: functional; settings: route intraperitoneal
[21] = Ratio of AUC in ICR/Swiss neutropenic mouse at static dose of 1.80 mg/kg, ip after 24 hrs to MIC for Candida glabrata isolate 5592; assay type: functional; settings: dose 1.8 mg/kg; route intraperitoneal
[22] = Ratio of fAUC in ICR/Swiss neutropenic mouse at static dose of 1.34 mg/kg, ip after 24 hrs to MIC for Candida glabrata isolate 513; assay type: functional; settings: route intraperitoneal
[23] = Ratio of fAUC in ICR/Swiss neutropenic mouse at static dose of 1.80 mg/kg, ip after 24 hrs to MIC for Candida glabrata isolate 5592; assay type: functional; settings: dose 1.8 mg/kg; route intraperitoneal
[24] = test system: Nakaseomyces glabratus; experiment: Antifungal activity against Candida glabrata isolate 37661 infected in ICR/Swiss neutropenic mouse assessed as dose required for 1-log kill after 24 hrs; assay type: functional; in short: as §4
[25] = test system: Nakaseomyces glabratus; experiment: Fungistatic activity against Candida glabrata isolate 5592 infected in ICR/Swiss neutropenic mouse after 24 hrs; assay type: functional; in short: as §3
[26] = test system: Candida albicans; experiment: Fungistatic activity against Candida albicans isolate 98-17 infected in ICR/Swiss neutropenic mouse after 24 hrs; assay type: functional; in short: as §3
[27] = AUC (0 to infinity) in Candida infected ICR/Swiss neutropenic mouse at 20 mg/kg, ip; assay type: ADME, organism-based; parameters: time infinity, dose 20 mg/kg, route intraperitoneal; settings: plasma
In short: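 Single intraperitoneal micafungin doses (80, 20, 5 mg/kg in 0.2 ml, 0.15 M NaCl) given to infected neutropenic mice. Serum was taken from 3 mice per time point at 1, 2, 4, 6, 8, 12, 24 and 48 h. Drug was measured by microbiologic assay with C. albicans K1 (LLOQ 0.12 μg/ml). Noncompartmental analysis; half-life by nonlinear least squares; AUC by trapezoidal rule.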

[28] = test system: Candida albicans; experiment: Antifungal activity against Candida albicans; assay type: functional; in short: as §1
[29] = test system: Nakaseomyces glabratus; experiment: Fungistatic activity against Candida glabrata isolate 513 infected in ICR/Swiss neutropenic mouse after 24 hrs; assay type: functional; in short: as §3
[30] = Ratio of fAUC in ICR/Swiss neutropenic mouse at 1-Log kill dose of 1.40 mg/kg, ip after 24 hrs to MIC for Candida glabrata isolate 33609; assay type: functional; settings: dose 1.4 mg/kg; route intraperitoneal
[31] = Ratio of fAUC in ICR/Swiss neutropenic mouse at static dose of 0.06 mg/kg, ip after 24 hrs to MIC for Candida glabrata isolate 32930; assay type: functional; settings: route intraperitoneal
[32] = test system: Candida albicans; experiment: Antifungal activity against Candida albicans isolate 98-210 infected in ICR/Swiss neutropenic mouse assessed as dose required for 1-log kill after 24 hrs; assay type: functional; in short: as §4
[33] = test system: Nakaseomyces glabratus; experiment: Antifungal activity against Candida glabrata isolate 35315 by CLSI method; assay type: functional; in short: as §2
[34] = AUC in healthy human at 100 mg/day; assay type: ADME, organism-based; settings: plasma

CCCCCOc1ccc(-c2cc(-c3ccc(C(=O)N[C@H]4C[C@@H](O)[C@@H](O)NC(=O)[C@@H]5[C@@H](O)[C@@H](C)CN5C(=O)[C@H]([C@H](O)CC(N)=O)NC(=O)[C@H]([C@H](O)[C@@H](O)c5ccc(O)c(OS(=O)(=O)O)c5)NC(=O)[C@@H]5C[C@@H](O)CN5C(=O)[C@H]([C@@H](C)O)NC4=O)cc3)no2)cc1 [MICAFUNGIN] (X1-[Orn(4R-OH,5R-OH)]T[Hyp][hTyr(3S-OH,4S-OH,3'-OSO3H)][Gln(3R-OH)][Pro(3S-OH,4S-Me)]; lactam 1-C)
RatioAUC/MIC [1]: 984
RatioAUC/MIC [2]: 3107
RatioAUC/MIC [3]: 1960
MIC [4]: 0.016 µg/mL (≈ 0.0126 µM)
MIC50 [4]: 0.008 µg/mL (≈ 0.0063 µM)
fAUC/MIC [5]: 1.9
MIC [6]: 0.5 µg/mL (≈ 0.394 µM)
MIC50 [6]: 0.25 µg/mL (≈ 0.197 µM)
MIC [7]: 0.25 µg/mL (≈ 0.197 µM)
MIC50 [7]: 0.25 µg/mL (≈ 0.197 µM)
fAUC/MIC [8]: 2.5
Activity [9]: 0.06 mg/kg
RatioAUC/MIC [10]: 10000
fAUC/MIC [11]: 4.9
fAUC [12]: 0.32 µg·h/mL
RatioAUC/MIC [13]: 7857
RatioAUC/MIC [14]: 2333
Activity [15]: 1.98 mg/kg
Activity [16]: 2 mg/kg
fAUC/MIC [17]: 1.1
Activity [18]: 1.69 mg/kg
Activity [19]: 2.84 mg/kg
RatioAUC/MIC [20]: 1686
RatioAUC/MIC [21]: 3333
fAUC/MIC [22]: 6.2
fAUC/MIC [23]: 8.4
Activity [24]: 20.6 mg/kg
Activity [25]: 1.8 mg/kg
Activity [26]: 2.53 mg/kg
AUC(0-inf) [27]: 520 µg·h/mL
MIC50 [28]: 0.015 µg/mL (≈ 0.0118 µM)
MIC90 [28]: 0.03 µg/mL (≈ 0.0236 µM)
Activity [29]: 1.34 mg/kg
fAUC/MIC [30]: 6.5
fAUC/MIC [31]: 0.5
Activity [32]: 10.4 mg/kg
MIC [33]: 0.12 µg/mL (≈ 0.0945 µM)
MIC50 [33]: 0.06 µg/mL (≈ 0.0472 µM)
AUC [34]: 126 µg·h/mL
